Source: the RNAGym collection of RNA variant scans (doi:10.1126/science.aae0568)
Fewer inactive variants are shown than the library holds.

B1: tRNA (parent)
chain: GUUCCGUUGGCGUAAUGGUAACGCGUCUCCCUCCUAAGGAGAAGACUGCGGGUUCGAGUCCCGUACGGAACG

Variants of: B1
Test: yeast fitness relative to wild type (ratio to wild type); higher = fitter; tRNA-Arg(CCU), competitive growth, 37 C, YPD
How it was run: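 Start and end populations of a pooled competition were compared by 100-nucleotide paired-end sequencing of gene amplicons. The Saccharomyces cerevisiae strains carried tRNA-Arg(CCU) gene variants at the native genomic locus, synthesised with a 3% per-site mutation rate at 69 sites, and competed in YPD at 37°C for 24 hours in six parallel replicates. Darwinian fitness relative to wild type was based on the change in genotype frequencies. Genotypes required ≥ 100 starting reads, and estimates < 0.5 were set to 0.5.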

Row | Variant | yeast fitness
1 | U26C C31A A42U | 0.9
2 | G25A U53A | 0.741
3 | G25A U53C | 0.819
4 | G25A C31G C55G | ≤ 0.5
5 | U26C C27G A40C C66U | ≤ 0.5
6 | U26A C46A C62G | 0.797
7 | U26A A37G U64A | ≤ 0.5
8 | G25C C49U U54G | 0.58
9 | G25C C27G | 0.553
10 | G25C U28C | 0.79
11 | G25C C61A C66U | ≤ 0.5
12 | G25C C49G | 0.781
13 | G25C G51A | 1.01
14 | G25A C60A C66U | ≤ 0.5
15 | G25C C29U A45C G58A | ≤ 0.5
16 | G25A C31U G41U | 0.739
17 | U26A C33A A45C | 0.55
18 | U26A C61G A70U | 0.764
19 | U26A A57C | 0.64
20 | U26C C30U | 0.67
21 | G25A C49U U59G | 0.54
22 | G25C A43U A45G | 0.518
23 | U26A C55A G68C | ≤ 0.5
24 | G25A C46G A65U | 0.788

Row | Variant | yeast fitness
25 | U26C A43U A70U | 0.707
26 | G25A U47G C49A | 0.548
27 | G25A C34G G50C C62A | ≤ 0.5
28 | G25C C29G A40U | ≤ 0.5
29 | G25A C33A A40G A70C | ≤ 0.5
30 | U26A G52C | 0.645
31 | G25A G39C A57C | ≤ 0.5
32 | G25C G41C C46U C66U | ≤ 0.5
33 | U26A C60A | 0.787
34 | U26A G67A | 0.905
35 | G25A U26A C31U G38A A42G A43U G67C | 0.613
36 | U26A A65C | 0.946
37 | U26A G44C A57C A69U | 0.653
38 | U26A C61A A65U | 0.686
39 | U26A C66U | 0.824
40 | U26A C66A | 0.572
41 | G25C C33G A43C A57C G63C | ≤ 0.5
42 | G25C C34U A37U A40U | ≤ 0.5
43 | G25C G38C C49U A57U C66A | 0.571
44 | G25A G41A G56A | 0.871
45 | U26A G39A | 0.87
46 | G25C C30U A70C | 0.596
47 | U26A G51A | 0.769
48 | U26A G39A G41C | ≤ 0.5

Row | Variant | yeast fitness
49 | U26C A43U G63A | 0.658
50 | G25C U32G G38A C61U | ≤ 0.5
51 | G25C C31A A69C | 0.585
52 | G25C C29G U32G A43U G50A | ≤ 0.5
53 | U26C A45U G68C | ≤ 0.5
54 | G25C A43C C49U | 0.632
55 | G25C C30U A69C | 0.606
56 | U26A C27U | 0.919
57 | U26C C30G C34A C49G G50A U64A | ≤ 0.5
58 | U26A A57C C61G G67A A69U | ≤ 0.5
59 | G25A G44C G52A C62G A69G | ≤ 0.5
60 | G25A U54A C66A | ≤ 0.5
61 | G25C A45C A70C | 0.677
62 | G25U A65U | 1.02
63 | G25A C46A | 0.876
64 | G25A G48C C62A | 0.611
65 | G25C G51A A65G | 0.742
66 | U26A U54A | 0.589
67 | G25C C29A A65U | 0.558
68 | G25A C49U C55U | 0.683
69 | G25C C34G | 0.551
70 | G25C G48A | 0.951
71 | G25C G48A G68A | 0.564
72 | U26A C27A U28A C34U G68A A69C | 0.534

Row | Variant | yeast fitness
73 | G25C C29A U32A A65U | ≤ 0.5
74 | G25A G41A C49U A69U | 0.574
75 | U26A A42G G48C C62G | ≤ 0.5
76 | U26C A40G | 1.03
77 | G25C C33G C60A | ≤ 0.5
78 | G25U A36U G56C A65C C66U | ≤ 0.5
79 | U26C C30U U47A | 0.749
80 | U26A C62A | 0.803
81 | G25C C34G G51A | ≤ 0.5
82 | U26A A42C C49U C60G U64C C66A | ≤ 0.5
83 | G25A G52U | 0.627
84 | G25A G52A | 0.572
85 | G25C C27G C46G C55A | ≤ 0.5
86 | U26A C30G A37C A69C | ≤ 0.5
87 | U26A C33U U53C | 0.54
88 | U26A U64G A65U A69C | ≤ 0.5
89 | U26A C30A A37C A43U G51C | 0.595
90 | G25A C46A G52C G68A | ≤ 0.5
91 | G25C C66U A69C | 0.685
92 | U26C C30U G44C G51A C61U | ≤ 0.5
93 | U26C C31U | 1.07
94 | U26C C31G | 0.875
95 | G25C C31U A65U | 0.726
96 | G25C A65G | 1

Row | Variant | yeast fitness
97 | G25C G50C G56A G58A | ≤ 0.5
98 | U26C C30G C34A C62U | ≤ 0.5
99 | U26A G63C A69U | 0.527
100 | U26A C30A C34A G48C | 0.583
101 | U26A A45G C66G G67U | ≤ 0.5
102 | G25C G48A G63A A69G | ≤ 0.5
103 | G25C A43U G50A | 0.704
104 | U26A C31U G48A A65G | 0.683
105 | G25C C33U C49A U53A | ≤ 0.5
106 | G25A G67A | 0.875
107 | G25A C34U A65U | 0.671
108 | G25C C33A A57U A69U | 0.548
109 | U26A U35C G68A | 0.631
110 | G25C C49U G51A A65C A69C | ≤ 0.5
111 | G25A C62U G68A | 0.641
112 | G25C C55U | 0.916
113 | U26A U28A C30G | 0.584
114 | U26A A36U C49A | ≤ 0.5
115 | U26A C30G A37C U59A | ≤ 0.5
116 | U26A U28C C30G | ≤ 0.5
117 | U26A A40C U54A | ≤ 0.5
118 | U26A G41C A65G G67A | ≤ 0.5
119 | G25U C30A C46A | 0.581
120 | G25A G44C | 1.04

Row | Variant | yeast fitness
121 | U26A G39A G41C U54C | ≤ 0.5
122 | G25A C46U A57G | 0.676
123 | G25A U32A U53A | ≤ 0.5
124 | G25A C31U A43C A57C | ≤ 0.5
125 | U26C C29A A36C | ≤ 0.5
126 | U26A A40U C61U | 0.656
127 | U26C C27G A40C | ≤ 0.5
128 | G25C G39C G44C C49U C60U G68C | ≤ 0.5
129 | U26A C31G G63C | ≤ 0.5
130 | U26A C27U A65G | 1
131 | U26A A43U A65U | 0.618
132 | G25C C29G C30U C49G | 0.61
133 | U26A G63A G68C A69G | ≤ 0.5
134 | G25C U53C A65C | 0.697
135 | U26A A45U | 1.03
136 | G25A C34G C46U U54A | ≤ 0.5
137 | G25C G44C C49U | 0.505
138 | G25A G68A | 1.02
139 | U26A C34U A43U C66G | 0.628
140 | U26C C27U C62A | 0.658
141 | G25C C27A C30G | ≤ 0.5
142 | G25C U26G C46G C62G | ≤ 0.5
143 | G25C U26A C61A | ≤ 0.5
144 | G25A C33U | 0.655

Row | Variant | yeast fitness
145 | G25C G39A G58C | 0.663
146 | G25A C55A | 0.725
147 | G25A C55U | 0.84
148 | G25U A36U G56C | ≤ 0.5
149 | G25A U59A | 1.06
150 | U26C C29U C61U | ≤ 0.5
151 | U26C C30A C49U | 0.533
152 | G25A C31U G38C C62U | 0.697
153 | U26A G48A C62A | 0.605
154 | U26A A36U | 0.606
155 | U26A A37C C49U G56A | ≤ 0.5
156 | G25C C62G | 0.877
157 | G25C G44A | 0.97
158 | G25A C33G A57G G58A U59C A65U | ≤ 0.5
159 | U26C C30G G41A C60G C62U G68A | ≤ 0.5
160 | G25C C66A | 0.677
161 | G25C C66G | 0.639
162 | G25C C66U | 0.972
163 | U26A A40G G58C G67U | 0.556
164 | U26A A42G | 0.891
165 | U26A A42C | 0.97
166 | U26A G44C C55U G67U | 0.759
167 | G25A U32A | 0.744
